Data from ChEMBL document CHEMBL1129481, “Interactions of flavonoids and other phytochemicals with adenosine receptors” (J Med Chem, 1996).

Experiments:
[1] = molecular target: T1, Adenosine receptor A3 (Homo sapiens) (UniProt P0DMS8); assay: Displacement of specific [125I]AB-MECA binding from human Adenosine A3 receptor expressed in HEK293 cells; assay type: cell-based; design: concentration or dose not given beside the values
T1 sequence (whole entry): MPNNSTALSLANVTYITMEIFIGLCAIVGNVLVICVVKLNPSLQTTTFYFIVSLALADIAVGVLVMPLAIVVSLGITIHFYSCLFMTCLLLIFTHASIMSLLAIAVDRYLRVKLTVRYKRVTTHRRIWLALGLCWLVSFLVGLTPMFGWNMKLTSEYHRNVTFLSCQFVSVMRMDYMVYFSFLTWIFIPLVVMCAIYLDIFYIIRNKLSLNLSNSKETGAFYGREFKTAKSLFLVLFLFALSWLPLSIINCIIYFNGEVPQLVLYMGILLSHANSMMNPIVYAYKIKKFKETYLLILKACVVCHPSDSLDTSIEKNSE
How it was run: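 Membranes came from HEK-293 cells stably expressing human A3. Binding used Mg2+-free 50 mM Tris with 1 mM EDTA, pH 8.0, and 0.3 nM final [125I]AB-MECA. Compounds came from DMSO stock, ≤1% final. Duplicates ran 1 h at 37 or 25 °C, then filtration and γ-counting. Nonspecific binding was set with 100 μM (R)-PIA.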

[2] = molecular target: T2, Adenosine receptor A1 (Rattus norvegicus) (UniProt P25099); assay: Displacement of [3H]PIA from Adenosine A1 receptor in rat brain membranes; assay type: cell membranes
T2 sequence (whole entry): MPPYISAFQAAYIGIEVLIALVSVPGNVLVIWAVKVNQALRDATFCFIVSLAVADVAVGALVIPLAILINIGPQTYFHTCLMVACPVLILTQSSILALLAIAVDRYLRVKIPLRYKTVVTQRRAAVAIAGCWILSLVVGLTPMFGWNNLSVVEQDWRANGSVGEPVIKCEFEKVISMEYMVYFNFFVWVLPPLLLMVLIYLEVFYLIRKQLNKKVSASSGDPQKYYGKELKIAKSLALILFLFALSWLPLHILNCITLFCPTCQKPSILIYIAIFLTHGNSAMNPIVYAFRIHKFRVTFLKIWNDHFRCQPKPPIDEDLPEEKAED
How it was run: (§1)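 Rat cortical membranes were pretreated with adenosine deaminase (3 units/mL) for 30 min at 30 °C during preparation. The enzyme was also present during incubation with [3H]-(R)-PIA. Ki values were derived from displacement of specific binding.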

[3] = molecular target: T3, Adenosine receptor A3 (Homo sapiens, UniProt P0DMS8); assay: Displacement of [125I]AB-MECA binding to human Adenosine A3 receptor expressed in HEK293 cells; assay type: cell-based
T3 sequence (P0DMS8 whole entry): T1 sequence (whole entry)
How it was run: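 Membranes came from HEK-293 cells stably expressing human A3. Compounds came from DMSO stock, ≤1% final. Duplicates ran 1 h at 37 or 25 °C, then filtration and γ-counting. Nonspecific binding was set with 100 μM (R)-PIA.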

[4] = molecular target: T4, Adenosine receptor A1 (Rattus norvegicus, UniProt P25099); assay: Displacement of specific [3H]PIA binding from adenosine A1 receptor in rat brain membranes.; assay type: cell membranes; how it was run: as §1
T4 sequence (P25099 whole entry): T2 sequence (whole entry)

[5] = molecular target: Adenosine receptor A2a (Rattus norvegicus) (UniProt P30543); assay: Displacement of [3H]-CGS- 21680 from Adenosine A2A receptor in rat striatal membranes at 10e-4 M; assay type: cell membranes; settings: Membrane
Adenosine receptor A2a (Rattus norvegicus), sequence (P30543 whole entry): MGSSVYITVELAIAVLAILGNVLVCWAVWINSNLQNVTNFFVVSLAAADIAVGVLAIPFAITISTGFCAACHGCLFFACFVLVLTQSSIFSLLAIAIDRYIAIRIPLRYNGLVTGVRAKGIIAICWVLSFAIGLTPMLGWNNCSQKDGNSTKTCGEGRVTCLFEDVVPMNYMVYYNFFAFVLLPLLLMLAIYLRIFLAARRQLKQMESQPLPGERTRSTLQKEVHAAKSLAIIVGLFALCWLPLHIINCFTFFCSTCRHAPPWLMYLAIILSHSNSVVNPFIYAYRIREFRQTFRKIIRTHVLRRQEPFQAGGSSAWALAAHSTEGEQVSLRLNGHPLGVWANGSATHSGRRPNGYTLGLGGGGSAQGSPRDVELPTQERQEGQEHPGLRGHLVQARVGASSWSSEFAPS
How it was run: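 Rat striatal membranes were prepared with adenosine deaminase (3 units/mL), including a 30 min step at 30 °C. The enzyme was kept during the [3H]CGS 21680 incubation.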

[6] = molecular target: Adenosine receptor A2a (Rattus norvegicus, UniProt P30543); assay: Affinity at Adenosine A2A receptor in rat striatal membranes by [3H]- CGS 21680 displacement.; assay type: cell membranes, Striatum, Membrane
Adenosine receptor A2a, sequence (P30543 whole entry): as above
How it was run: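 Rat striatal membranes were prepared with adenosine deaminase (3 units/mL), including a 30 min step at 30 °C.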

Row | Compound | Displacement [1] [%] | further results
1 | COc1c(O)cc2oc(-c3ccc(O)cc3)cc(=O)c2c1O | 63 | –
2 | O=C1c2c(O)cc(O)cc2OC(c2ccc(O)c(O)c2)C1O (racemic) | – | Displacement [2]: < 10%
3 | Cc1ccc(-c2cc(=O)c3c(C)c(C)c(C)cc3o2)cc1 | – | Ki [3]: 4.48 µM; Ki [4]: 1.29 µM
4 | COc1ccc(-c2cc(=O)c3c(O)cc(OC)cc3o2)cc1 | 69 | Displacement [5]: < 10%; Displacement [2]: < 10%
5 | COc1cc(OC)c2c(=O)c(OC)c(-c3cc(OC)c(OC)c(OC)c3)oc2c1 | – | Displacement [2]: < 10%
6 | COc1ccc(-c2cc(=O)c3ccc(O)cc3o2)cc1OC | 32 | –
7 | O=c1cc(-c2ccccc2)oc2cc(O)ccc12 | 41 | –
8 | O=c1c(-c2ccc(O)cc2)coc2cc(O)cc(O)c12 | 20 | –
9 | COc1cc2c3c(c1)c1cc4c(cc1c(=O)n3CC2)OCO4 | < 10 | Displacement [5]: < 10%
10 | CCn1c2c(c3cc4c(cc3c1=O)OCO4)C(=O)CCC2 | 19 | –
11 | O=C1c2ccccc2-c2cc3c(cc21)OCO3 | 52 | –
12 | O=C1c2cc(O)c(O)cc2C2c3ccc(O)c(O)c3OCC12O (stereo not given) | < 10 | Displacement [5]: 28%
13 | COc1cc(O)c2c(c1)OC(c1ccc(O)cc1)CC2=O (stereo not given) | – | Ki [6]: 35.6 µM; Ki [3]: 3.4 µM; Ki [4]: 8.18 µM
14 | COc1cc2c3c(oc(=O)c2cc1OC)CCCC3=O | < 10 | –
15 | COC1C=CC23c4cc5c(cc4C[N+](C)(CC2OC(C)=O)C3C1)OCO5 (stereo not given) | < 10 | Displacement [5]: < 10%
16 | O=c1cc(-c2ccc(O)cc2)oc2cc(O)cc(O)c12 | 63 | –
17 | O=c1cc(-c2ccccc2)oc2ccc3ccccc3c12 | 12 | Displacement [5]: < 10%
18 | COc1ccc2c(=O)c(O)c(-c3ccc(O)c(O)c3)oc2c1 | – | Ki [3]: 1.38 µM
19 | O=c1cc(-c2ccccc2)oc2cccc(O)c12 | 47 | –
20 | COc1cc2c(c(O)c1OC)c(=O)c1ccccc1n2C | 63 | –
21 | O=c1cc(-c2ccccc2)oc2c1ccc1ccccc12 | 71 | –
